The record followed here is ChEMBL document CHEMBL1123390, “3-Hydroxy-3-methylglutaryl-coenzyme A reductase inhibitors. 3. 7-(3,5-Disubstituted [1,1'-biphenyl]-2-yl)-3,5-dihydroxy-6-heptenoic acids and their lactone derivatives” (J Med Chem, 1986).

For assay [1], the target named is T1, 3-hydroxy-3-methylglutaryl-coenzyme A reductase (Rattus norvegicus, UniProt P51639).
T1 sequence (P51639 whole entry): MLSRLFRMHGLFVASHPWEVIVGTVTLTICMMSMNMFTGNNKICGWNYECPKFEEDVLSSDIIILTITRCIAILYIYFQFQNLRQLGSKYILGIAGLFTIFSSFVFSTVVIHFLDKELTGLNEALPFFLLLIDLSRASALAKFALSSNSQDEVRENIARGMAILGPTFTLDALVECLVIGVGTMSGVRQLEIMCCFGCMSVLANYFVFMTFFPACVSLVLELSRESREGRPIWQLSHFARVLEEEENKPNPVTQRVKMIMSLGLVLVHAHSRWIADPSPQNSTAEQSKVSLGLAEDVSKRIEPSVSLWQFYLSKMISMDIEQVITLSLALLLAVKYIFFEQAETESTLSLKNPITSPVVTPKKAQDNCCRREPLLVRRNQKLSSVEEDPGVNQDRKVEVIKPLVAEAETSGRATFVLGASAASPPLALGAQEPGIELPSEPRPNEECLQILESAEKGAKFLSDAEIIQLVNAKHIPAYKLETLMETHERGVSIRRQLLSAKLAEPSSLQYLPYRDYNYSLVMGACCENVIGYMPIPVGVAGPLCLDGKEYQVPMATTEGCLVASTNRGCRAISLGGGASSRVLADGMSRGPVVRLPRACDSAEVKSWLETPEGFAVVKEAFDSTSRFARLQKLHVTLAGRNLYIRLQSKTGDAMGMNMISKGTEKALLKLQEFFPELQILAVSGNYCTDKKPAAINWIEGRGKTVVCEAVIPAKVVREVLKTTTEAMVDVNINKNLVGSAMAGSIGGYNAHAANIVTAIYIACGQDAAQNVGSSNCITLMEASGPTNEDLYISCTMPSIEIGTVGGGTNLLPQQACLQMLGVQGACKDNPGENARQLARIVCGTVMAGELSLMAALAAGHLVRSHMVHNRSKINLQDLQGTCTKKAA
Put plainly: Inhibition of solubilized partially purified rat liver HMG-CoA reductase. The method in brief: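 Enzyme inhibition was tested at four or five test-compound concentrations, and percentage inhibition was plotted against concentration. IC50 came from a straight line fitted to these points by least squares. The full protocol is given in part 1 of the series.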

The target in assay [2] is T2, 3-hydroxy-3-methylglutaryl-coenzyme A reductase (Rattus norvegicus) (UniProt P51639).
T2 sequence (whole entry): T1 sequence (P51639 whole entry)
Nature of the assay: Inhibitory potency against purified rat liver HMG-CoA reductase relative to compactin.

The term IC50 denotes the midpoint of a concentration-inhibition curve. Higher therefore signals weaker potency. Compound `Cc1cc(C)c(/C=C/[C@@H]2C[C@@H](O)CC(=O)O2)c(/C=C/c2ccc(Cl)cc2)c1` returned a half-inhibitory concentration (IC50) in assay [1] of 630 nM. In addition, the Relative potency in assay [2] was 2.4.
In turn, `O=C1C[C@H](O)C[C@@H](/C=C/c2ccccc2-c2ccccc2)O1` yielded a Relative potency in assay [2] of 0.63.
Compound `COc1cccc(-c2cc(Cl)cc(Cl)c2/C=C/[C@@H]2C[C@@H](O)CC(=O)O2)c1` came in with a concentration for half-maximal inhibition (IC50) in assay [1] of 50 nM. The compound further had a Relative potency in assay [2] of 26.
The compound `Cc1ccc(C)c(-c2ccc(Cl)c(Cl)c2)c1/C=C/[C@@H]1C[C@@H](O)CC(=O)O1` came in with a half-inhibitory concentration (IC50) in assay [1] of 13 nM. In assay [2], this compound gave a Relative potency of 123.
On to `Cc1cc(C)c(/C=C/[C@@H]2C[C@@H](O)CC(=O)O2)c(-c2ccc(F)c(C)c2)c1` (stereo in doubt; 110 (+)) [listing 1 of 2 here], for which the Relative potency in assay [2] was 289.
In assay [1], `O=C1C[C@H](O)C[C@@H](/C=C/c2c(F)cc(F)cc2-c2ccc(F)cc2)O1` showed a concentration for half-maximal inhibition (IC50) of 860 nM. Further, the Relative potency in assay [2] was determined as 3.5.
For `O=C1C[C@H](O)C[C@@H](/C=C/c2c(Cl)cc(Cl)cc2-c2ccc(Cl)c(Cl)c2)O1`, the midpoint of inhibition in assay [1], the IC50, lay at 25 nM. In assay [2], the Relative potency came out at 116.
Take `O=C1C[C@H](O)C[C@@H](/C=C/c2c(Cl)cc(Cl)cc2-c2ccc(F)cc2)O1` (stereo in doubt; 100(+)h) [listing 1 of 2 here]: the Relative potency in assay [2] turned out to be 280.
On the same count and under the same terms, in the case of `Cc1cc(C)c(/C=C/[C@@H]2C[C@@H](O)CC(=O)O2)c(-c2ccc(F)c(C)c2)c1` (stereo in doubt; 110(-)) [listing 1 of 2 here] it was 0.18.
With `Cc1cc(C)c(/C=C/[C@@H]2C[C@@H](O)CC(=O)O2)c(-c2ccc(Cl)c(Cl)c2)c1`, the IC50 in assay [1] was determined as 8 nM. For the same compound, in assay [2], the Relative potency was found to be 175.
On to `Cc1cc(C)c(/C=C/[C@@H]2C[C@@H](O)CC(=O)O2)c(-c2ccc(F)c(C)c2)c1` (stereo in doubt; 110 (+)) [listing 2 of 2 here], for which the midpoint of inhibition in assay [1], the IC50, lay at 7.6 nM. This counts as single-digit nanomolar.
`Cc1cc(-c2cc(Cl)cc(C)c2/C=C/[C@@H]2C[C@@H](O)CC(=O)O2)ccc1F` showed an IC50 in assay [1] of 6 nM. In assay [2], this compound gave a Relative potency of 233.
The corresponding values for `Cc1cc(-c2cccc(Cl)c2/C=C/[C@@H]2C[C@@H](O)CC(=O)O2)ccc1F` are 30 nM and 40.
In the case of `Cc1cc(C)cc(-c2cc(C)cc(C)c2/C=C/[C@@H]2C[C@@H](O)CC(=O)O2)c1`, the IC50 in assay [1] amounted to 15 nM. The compound further displayed a Relative potency in assay [2] of 80.
The corresponding values for `Cc1ccccc1-c1cc(Cl)cc(Cl)c1/C=C/[C@@H]1C[C@@H](O)CC(=O)O1` are 370 nM and 3.2.
For the compound `Cc1cc(C)c(/C=C/[C@@H]2C[C@@H](O)CC(=O)O2)c(-c2ccc(F)c(C)c2)c1` (stereo in doubt; 110) [listing 1 of 2 here], the Relative potency in assay [2] was found to be 171.
With `O=C1C[C@H](O)CC(CCc2ccccc2-c2ccccc2)O1` (some centres undefined), the IC50 in assay [1] came out at 44000 nM. For the same compound, in assay [2], the Relative potency came to 0.44.
In assay [1], `Cc1cc(Cl)c(/C=C/[C@@H]2C[C@@H](O)CC(=O)O2)c(-c2ccc(F)c(C)c2)c1` came in with an IC50 of 13 nM. For the same compound, the Relative potency in assay [2] was 92.
`O=C1C[C@H](O)C[C@@H](/C=C/c2c(Cl)cc(Cl)cc2-c2ccc(F)cc2)O1` (stereo in doubt; 100(i)i) [listing 1 of 2 here] displayed a Relative potency in assay [2] of 5.
For `O=C1C[C@H](O)C[C@@H](/C=C/c2c(Cl)cc(Cl)cc2-c2ccc(F)cc2)O1` (stereo in doubt; 100) [listing 1 of 2 here], in assay [2], the Relative potency was 100.
In turn, `CCc1cccc(-c2cc(Cl)cc(Cl)c2/C=C/[C@@H]2C[C@@H](O)CC(=O)O2)c1` came in with an IC50 in assay [1] of 44 nM. Moreover, the Relative potency in assay [2] worked out at 30.
The corresponding values for `O=C1C[C@H](O)C[C@@H](/C=C/c2c(Cl)cc(Cl)cc2CCc2ccccc2)O1` are 430 nM and 2.8.
As to `Cc1cc(C)c(/C=C/[C@@H]2C[C@@H](O)CC(=O)O2)c(-c2ccc(F)c(C)c2)c1` (stereo in doubt; 110(-)) [listing 2 of 2 here], it took 7300 nM to reach half-maximal inhibition in assay [1] (IC50).
For `Cc1cc(C)cc(-c2cc(Cl)cc(Cl)c2/C=C/[C@@H]2C[C@@H](O)CC(=O)O2)c1`, it took 13 nM to reach half-maximal inhibition in assay [1] (IC50). This compound also returned a Relative potency in assay [2] of 115.
Take `O=C1C[C@H](O)C[C@@H](/C=C/c2ccc(Cl)cc2Cl)O1`: in assay [2], the Relative potency was 0.06.
For `O=C1C[C@H](O)C[C@@H](/C=C/c2c(Cl)cc(Cl)cc2-c2cc(Cl)cc(Cl)c2)O1`, in assay [1], the IC50 came to 37 nM. For the same compound, the Relative potency in assay [2] is 78.
The corresponding values for `Cc1ccc(-c2cc(Cl)cc(Cl)c2/C=C/[C@@H]2C[C@@H](O)CC(=O)O2)cc1` are 190 nM and 11.
The corresponding values for `O=C1C[C@H](O)CC(CCc2c(Cl)cc(Cl)cc2Cc2ccccc2)O1` (some centres undefined) are 530 nM and 4.3.
The corresponding values for `COc1ccc(-c2cc(Cl)cc(Cl)c2/C=C/[C@@H]2C[C@@H](O)CC(=O)O2)cc1` are 470 nM and 2.6.
Compound `Cc1cc(C)c(/C=C/[C@@H]2C[C@@H](O)CC(=O)O2)c(-c2cc(C)c(F)c(C)c2)c1` came in with an IC50 in assay [1] of 10 nM. The compound further gave a Relative potency in assay [2] of 150.
The corresponding values for `Cc1cc(C)c(/C=C/[C@@H]2C[C@@H](O)CC(=O)O2)c(-c2ccc(F)c(CO)c2)c1` are 49 nM and 26.5.
As to `Cc1cccc(-c2cc(Cl)cc(Cl)c2/C=C/[C@@H]2C[C@@H](O)CC(=O)O2)c1`, the IC50 in assay [1] amounted to 16 nM. The compound also showed a Relative potency in assay [2] of 94.
Take `O=C1C[C@H](O)C[C@@H](/C=C/c2c(Cl)cc(Cl)cc2-c2ccccc2)O1`: the midpoint of inhibition in assay [1], the IC50, lay at 80 nM. The compound also had a Relative potency in assay [2] of 26.
Compound `Cc1cc(C)c(CCC2C[C@@H](O)CC(=O)O2)c(-c2ccc(F)c(C)c2)c1` (some centres undefined) came in with an IC50 in assay [1] of 22 nM. In addition, the Relative potency in assay [2] came to 45.
The corresponding values for `Cc1cc(C)c(/C=C/[C@@H]2C[C@@H](O)CC(=O)O2)c(-c2ccc(F)cc2)c1` are 13 nM and 96.
With `Cc1cc(C)c(/C=C/[C@@H]2C[C@@H](O)CC(=O)O2)c(-c2ccc(F)c(C)c2)c1` (stereo in doubt; 110) [listing 2 of 2 here], in assay [1], the concentration for half-maximal inhibition (IC50) was 7 nM.
As to `O=C1C[C@H](O)C[C@@H](/C=C/c2c(Cl)cc(Cl)cc2-c2ccc(Cl)cc2)O1`, in assay [1], inhibition was half-maximal at 36 nM (IC50). The Relative potency in assay [2] stood at 58.
The corresponding values for `O=C1C[C@H](O)CC(CCc2c(Cl)cc(Cl)cc2-c2ccccc2)O1` (some centres undefined) are 100 nM and 18.
The compound `O=C1C[C@H](O)C[C@@H](/C=C/c2c(Cl)cc(Cl)cc2-c2ccc(F)cc2)O1` (stereo in doubt; 100(i)i) [listing 2 of 2 here] came in with an IC50 in assay [1] of 260 nM.
`O=C1C[C@H](O)C[C@@H](/C=C/c2c(Cl)cc(Cl)cc2-c2cccc(F)c2)O1` registered a half-maximal inhibitory concentration (IC50) in assay [1] of 70 nM. This compound also gave a Relative potency in assay [2] of 38.6.
In assay [1], `O=C1C[C@H](O)C[C@@H](/C=C/c2c(Cl)cc(Cl)cc2-c2ccc(F)cc2)O1` (stereo in doubt; 100(+)h) [listing 2 of 2 here] came in with an IC50 of 5 nM.
Consider `Cc1cc(-c2cc(Cl)cc(Cl)c2/C=C/[C@@H]2C[C@@H](O)CC(=O)O2)ccc1F`, for which half-maximal inhibition in assay [1] (IC50) required 29 nM. In assay [2], this compound displayed a Relative potency of 100.
In assay [1], `O=C1C[C@H](O)C[C@@H](/C=C/c2c(Cl)cc(Cl)cc2-c2ccc(F)cc2)O1` (stereo in doubt; 100) [listing 2 of 2 here] showed an IC50 of 24 nM.
In assay [1], `Cc1cc(F)ccc1-c1cc(Cl)cc(Cl)c1/C=C/[C@@H]1C[C@@H](O)CC(=O)O1` came in with an IC50 of 36 nM. Besides, the Relative potency in assay [2] is 33.
